Experimental findings from ChEMBL document CHEMBL4513216, “Probing the Open Global Health Chemical Diversity Library for Multistage-Active Starting Points for Next-Generation Antimalarials” (ACS Infect Dis, 2020) are described below.

The nature of this series: Toxicity liver stage against HepG2, at 10uM. Details: test concentration 10 uM, cell line HepG2-A16-CD81EGFP. It is filed as cell-based. To be noted: human, HepG2-A16-CD81EGFP cells; read-out: INHIBITION
Summed up: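 Uninfected HepG2-A16-CD81EGFP cells, 3 × 10^3 per well, 1536-well, plated on prespotted compound at 10 μM final, parasite-free screening media added to match infected plates; puromycin 10 μM positive, DMSO 0.5% negative; run in parallel with 48 h PbLuc assay at 37 °C, 5% CO2; viability by CellTiter-Glo luminescence, normalized to controls.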

Take `CCC(C)(C)NC(=O)Cn1nc(C)nc1-c1ccccc1`: the cytotoxicity at 10 µM was -15.4%.
For `CNc1ncccc1C(=O)N1CCN(Cc2ccc(C)cc2)C(=O)C1C` (stereo not drawn) the value was 5.67%.
For the molecule `CC(C)NC(=O)C1CCC2(CCN(Cc3cnn(C)c3)CC2)C1` (stereo not drawn), the cytotoxicity at 10 µM came to 2.77%.
As to `O=C(c1ncn2c1CNS(=O)(=O)c1ccccc1-2)N1CCCCCC1`, the cytotoxicity at 10 µM is 9.79%.
In the case of `c1csc(N2CCCN(c3nccn4cnnc34)CC2)n1`, the cytotoxicity at 10 µM was -5.05%.
`COc1ccc(CN2CCCC2)cc1Oc1ccc(NC(C)=O)cc1`: the cytotoxicity at 10 µM is -1.1%.
The figure for `COc1cccc(-c2n[nH]cc2CNC2CCCN(C)C2)c1` (stereo not drawn) is -8.86%; for `Cc1ccc(Cl)cc1NCc1nc2[nH]c(C)c(C)c(=O)n2n1` it is -4.96%; for `Cc1nn(C)c2c(=O)n(C)c(NCC3CCCO3)nc12` (stereo not drawn) it is 0.186%.
Take `CN1C[C@H](c2ccccc2)[C@H]2CN(C(=O)Cc3cccc(O)c3)CC[C@H]21`: the cytotoxicity at 10 µM stood at 4.98%.
For the molecule `COc1ccccc1OCC(=O)NCc1ncc(C)c(OC)c1C`, the cytotoxicity at 10 µM was -6.63%.
Consider `CCCc1cc(C(=O)NCCC2=CCCCC2)[nH]n1`, for which the cytotoxicity at 10 µM is -51.8%.
`CC(=O)NCCNC(=O)N(C)Cc1ccc2c(c1)OCCO2`: the cytotoxicity at 10 µM was -1.59%.
The figure for `CC(C)CNC(=O)N1CC[C@@H]2CN(Cc3cccnc3)S(=O)(=O)[C@@H]2CC1` is -93.6%.
In the case of `COc1ccc(N2CCC(NCc3csc(C(C)C)n3)CC2)cc1`, the cytotoxicity at 10 µM is -15.9%.
The figure for `CCN1CC2(CC1=O)CN(C(C)=O)CCN(C(=O)c1ccco1)C2` (stereo not drawn) is -8.92%; for `COCCNc1ccc(CC2CCCNC2)cn1` (stereo not drawn) it is 7.29%.
Consider `CCC(=O)Nc1cc(Br)cnc1OCC(F)(F)F`, for which the cytotoxicity at 10 µM was -1.24%.
The figure for `COc1ccc(C(=O)N2CCOCC2c2ccc(C)o2)cc1` (stereo not drawn) is -2.24%.
`Cc1cnc(N)nc1NCCSCc1[nH]cnc1C`: the cytotoxicity at 10 µM turned out to be 4.34%.
For `c1cc(C2CCCN2CC2CCCCC2)n[nH]1` (stereo not drawn) the value was -1.83%; for `CN(C)CCOCC1CN(C(=O)[C@H]2CCCO2)Cc2ccnn2C1` (stereo partly drawn), -0.422%.
On to `CCCN1CCCC2(CCN(Cc3cncn3C3CCCCC3)C2)C1=O` (stereo not drawn), for which the cytotoxicity at 10 µM was found to be 5.89%.
With `CN(C)C(=O)CN1CCc2ncnc(C3CC3)c2CC1`, the cytotoxicity at 10 µM is -94.1%.
Take `Cc1oc(-c2nc(C#N)c(NCC(C)C)o2)cc1S(=O)(=O)N1CCCC1`: the cytotoxicity at 10 µM was determined as 13.1%.
Turning to `Cn1ccnc1SCC(=O)NCCC1CCCO1` (stereo not drawn), the cytotoxicity at 10 µM was -2.49%.
With `COc1cccc(NC(=O)CN(C(C)C)C2CC2)c1`, the cytotoxicity at 10 µM is -2.83%.
For `Cc1ccc(C(=O)N2C[C@@H]3CCCO[C@@H]3[C@H](N(C)Cc3ccco3)C2)o1` the value was 5.51%.
As for `CC(C(=O)O)N1CC2(CCC1=O)CCN(C/C=C/c1ccccc1)CC2` (stereo not drawn), the cytotoxicity at 10 µM is -1.72%.
`CCC[C@@H]1CN(Cc2c[nH]nc2-c2ccc(F)cc2)C[C@H]1NS(C)(=O)=O`: the cytotoxicity at 10 µM came to 3.25%.
On to `Cc1ncsc1CCN(C)C(=O)CN1CCCCC1=O`, for which the cytotoxicity at 10 µM is -14.8%.
For the molecule `CCN(CC(F)(F)F)C(=O)C1CCCN(Cc2cscn2)C1` (stereo not drawn), the cytotoxicity at 10 µM is -8.64%.
The figure for `CC1(C(N)=O)CCCN(c2cnccn2)C1` (stereo not drawn) is -17.8%; for `CN(C)c1ncc(-c2c(-c3ccccc3)ncn2C(CO)C(=O)O)cn1` (stereo not drawn) it is 0.471%; for `CCc1cc(-c2cc[nH]n2)nc(N2CCCC2)n1` it is 0.255%.
For the molecule `Fc1cnc(N2CC[C@@H](N3CCOCC3)[C@@H]2Cc2ccccc2)nc1`, the cytotoxicity at 10 µM was determined as 3.67%.
Regarding `Cc1nn(C2CCS(=O)(=O)C2)c(O)c1Cc1cccc(Cl)c1` (stereo not drawn), the cytotoxicity at 10 µM was -46.9%.
`CC(C)(C)c1ncc(C(=O)NCCn2ccnc2)s1`: the cytotoxicity at 10 µM stood at 3.39%.
Take `Fc1cccc(-n2ccc(CN3CCCC3Cn3cncn3)n2)c1` (stereo not drawn): the cytotoxicity at 10 µM was -9.43%.
The figure for `Cc1ccc(OCC(=O)NCC(C)C)nc1` is -18.3%; for `O=C1Nc2ccccc2C12CCN(Cc1cccs1)CC2` it is -0.184%; for `Cc1ccc(NS(=O)(=O)c2cccc(C#N)c2)c(CN(C)C)c1` it is -4.97%.
Regarding `c1ccc(-n2nnnc2CNCC2CCCN2c2cccnn2)cc1` (stereo not drawn), the cytotoxicity at 10 µM was -4.14%.
As for `Cc1cc(N2CCC(O)(CN(C)C(=O)CCN)C2)c2cnccc2n1` (stereo not drawn), the cytotoxicity at 10 µM is -2.06%.
As to `CN(C(=O)Cc1ccc(F)cc1)C1CCN(c2ccccn2)CC1`, the cytotoxicity at 10 µM was -15.8%.
In the case of `COc1ccc(S(=O)(=O)NCCC(O)c2cccs2)c(C)c1` (stereo not drawn), the cytotoxicity at 10 µM is -1.13%.
Consider `Cc1cccc(-c2nc(CN3CCCC3Cn3cc(C)cn3)no2)c1` (stereo not drawn), for which the cytotoxicity at 10 µM is -1.82%.
As for `Cc1ccc(CN2CCn3c(CNS(C)(=O)=O)nnc3C2)s1`, the cytotoxicity at 10 µM is -67.7%.
With `CNC(=O)[C@@H]1C[C@@H](N)CN1C1CCN(c2ccccc2F)CC1`, the cytotoxicity at 10 µM is -53.3%.
Regarding `CCn1cc2c(n1)C(COC)CN(Cc1ccccn1)C2` (stereo not drawn), the cytotoxicity at 10 µM was -3.73%.
On to `c1cnnc(N2CCCC2CNCc2csc(-c3ccco3)n2)c1` (stereo not drawn), for which the cytotoxicity at 10 µM was -8.42%.
With `Cc1ccc(CC(=O)N2CCC(Nc3cccnn3)CC2)s1`, the cytotoxicity at 10 µM was -7.01%.
As for `CC(Cn1ccnc1)NC(=O)NCCc1ccc2c(c1)OCCO2` (stereo not drawn), the cytotoxicity at 10 µM was -1.35%.
Consider `COC(=O)CN1CCCN(C(=O)CCOc2cccc(C)c2C)CC1`, for which the cytotoxicity at 10 µM was -1.73%.
As to `COc1cc(C)nc(N2CCN(Cc3nccn3C)CC2)n1`, the cytotoxicity at 10 µM is -1.8%.
Regarding `N#Cc1cccc(OCCN2CCCC2C(=O)NC2CC2)c1` (stereo not drawn), the cytotoxicity at 10 µM was -3.78%.
Take `CC(C)N1CCCC2(CCN(C(=O)CCCn3cccn3)C2)C1=O` (stereo not drawn): the cytotoxicity at 10 µM is 0.264%.
As for `CCN(CC)[C@@H]1CN(Cc2ccc(C)o2)[C@@H]2CCCO[C@H]12`, the cytotoxicity at 10 µM is -148%.
In the case of `Cc1nc(CN2CCN(CCOc3ccc(C(C)C)c(C)c3)CC2)no1`, the cytotoxicity at 10 µM was -11.2%.
On to `CCc1sc(C(=O)Nc2cnn(CC(N)=O)c2)cc1C`, for which the cytotoxicity at 10 µM is -2.68%.
On to `Cc1ccc(CN2CC[C@H]3CO[C@H](CN(C)C)[C@H]3C2)o1`, for which the cytotoxicity at 10 µM was -114%.
As to `CCCn1nc2c(cc1=O)CN(CCCN1CCCC1=O)CC2`, the cytotoxicity at 10 µM was -6.49%.
In the case of `O=C(CSc1ccc2c(c1)OCCO2)NS(=O)(=O)c1ccccc1Cl`, the cytotoxicity at 10 µM is -4.46%.
Consider `CC(C)c1cc(C(=O)N(C)C(C)c2nccs2)no1` (stereo not drawn), for which the cytotoxicity at 10 µM is -9.15%.
With `CCOC(CC)C(=O)NCCC(=O)N1CCN(c2ncccn2)CC1` (stereo not drawn), the cytotoxicity at 10 µM is -3.91%.
The figure for `O=C(NC1CCCC1)N1CCCC(c2nccn2Cc2ccncc2)C1` (stereo not drawn) is -18.3%; for `CN(C)CC1CN(Cc2csc(C3CCCC3)n2)CCO1` (stereo not drawn) it is -7.32%; for `CN(C)S(=O)(=O)NC1CCCc2c1cnn2-c1ccc(C(C)(C)C)cc1` (stereo not drawn) it is 42.5%.
In the case of `O=C(O)c1ccc(Cc2cccc(F)c2)nc1`, the cytotoxicity at 10 µM stood at 3.11%.
The figure for `CCN(Cc1cc(Cl)ccc1OC)Cc1nccn1C` is 1.87%; for `Cc1nc(CCNC(=O)N2CCC(Cc3cnn(C)c3)C2)cs1` (stereo not drawn) it is -6.13%; for `O=S(=O)(Cc1ccc(F)cc1)NCc1ccco1` it is 14.1%.
For `Cc1cc(CN2CCN(CC(O)c3ccccc3)CC2)no1` (stereo not drawn), the cytotoxicity at 10 µM is -14.4%.
Regarding `O=C(NCC1CC1)[C@H]1C[C@@H]2CCN(Cc3ccc4c(c3)OCO4)C[C@@H]2O1`, the cytotoxicity at 10 µM is -0.208%.
Take `CCN(C(=O)CCc1ccccc1)C1CC(=O)NC1=O` (stereo not drawn): the cytotoxicity at 10 µM is -7.32%.
As for `CCOCCN1CCN(CC2(O)CCCCC2)CC1`, the cytotoxicity at 10 µM stood at 1.34%.
For `CCc1ccc(C2COCCN2C(=O)Nc2cc(C)on2)o1` (stereo not drawn) the value was -4.31%; for `c1ccc(-c2nc(CN3CCCC(Cn4cncn4)C3)cs2)cc1` (stereo not drawn), -9.53%.
Take `Cc1nc(CCNC(=O)NC2CCCc3c2cnn3CCO)cs1` (stereo not drawn): the cytotoxicity at 10 µM was 6.68%.
With `CCOc1ccc(C(=O)Nc2c(C)nc3cccc(C)n3c2=O)cc1`, the cytotoxicity at 10 µM stood at 8.99%.
With `C=c1cc(C)oc1=C1NC(c2c(C)ncc3c2CCNC3)=NO1`, the cytotoxicity at 10 µM is -0.132%.
Take `Cc1cc(C)c2nc(CNCCNS(C)(=O)=O)cc(O)c2c1`: the cytotoxicity at 10 µM worked out at 0.145%.
As for `COc1ccccc1C1CC(=O)Nc2c1c(=O)[nH]n2C(C)C` (stereo not drawn), the cytotoxicity at 10 µM was -4.08%.
Take `CC(Cn1ccnc1)NC(=O)N1CCN(Cc2cccnc2)CC1` (stereo not drawn): the cytotoxicity at 10 µM amounted to 4.31%.
As to `O=C(Cn1ccnc1)N1C[C@@H]2CC[C@H](Oc3ccccc3F)[C@@H]2C1`, the cytotoxicity at 10 µM was -28.9%.
On to `CC(C)n1nc2c(cc1=O)CN(CC(=O)N(C)c1nccs1)CC2`, for which the cytotoxicity at 10 µM is -9.94%.
On to `CSCCCn1ccnc1-c1cccc(C#N)c1`, for which the cytotoxicity at 10 µM was -13.3%.
In the case of `Cc1ccc(N2CCCC(NCc3ccc(C)s3)C2)nn1` (stereo not drawn), the cytotoxicity at 10 µM is -2.51%.
For `O=C(c1cccc2c1OCO2)N1CCCCC1Cn1cccn1` (stereo not drawn), the cytotoxicity at 10 µM was -1.25%.
For `c1csc(CN2Cc3nc(CN4CCCC4)oc3C2)c1` the value was 4.59%.
For `CCN1CCN(C2CCN(Cc3ccc(Cl)s3)CC2)C1=O` the value was 13.1%; for `Cc1cnn(C2CN(Cc3ccc4c(c3)OCCO4)C2)c1`, 16.3%; for `CCc1cnc(CN(C)C2CCN(CCn3cc(C#N)cn3)C2)o1` (stereo not drawn), -8.99%.
As to `COc1ccc(CCN)cc1-c1ccc(C(N)=O)cc1`, the cytotoxicity at 10 µM stood at 3.23%.
Take `CC(C)N1CCCn2nc(C(=O)NCCc3c[nH]cn3)cc2C1`: the cytotoxicity at 10 µM came out at 14.2%.
In the case of `COCC[C@]1(O)CCN(Cc2nnc(C)s2)C[C@H]1C`, the cytotoxicity at 10 µM was determined as 8.62%.
With `Cc1nn(C(C)C)c(C)c1NC(=O)c1ccc(F)cc1`, the cytotoxicity at 10 µM is -2.27%.
The figure for `Cc1nc(N(C)C)cc(C2(C)CCCNC2)n1` (stereo not drawn) is 2.05%.
